Sampled rows, rich in hits. Any-hit rate of the full collection: about 1.6%.
p47phox inh: p47phox (human) inhibition; 220,000 compounds, 0.53% hits; P14598; p47phox/p22phox peptide binding, fluorescence polarization, 2 h; AID 1274; inhibition, % at 24.7 µM
Target sequence (P14598 whole entry, looked up): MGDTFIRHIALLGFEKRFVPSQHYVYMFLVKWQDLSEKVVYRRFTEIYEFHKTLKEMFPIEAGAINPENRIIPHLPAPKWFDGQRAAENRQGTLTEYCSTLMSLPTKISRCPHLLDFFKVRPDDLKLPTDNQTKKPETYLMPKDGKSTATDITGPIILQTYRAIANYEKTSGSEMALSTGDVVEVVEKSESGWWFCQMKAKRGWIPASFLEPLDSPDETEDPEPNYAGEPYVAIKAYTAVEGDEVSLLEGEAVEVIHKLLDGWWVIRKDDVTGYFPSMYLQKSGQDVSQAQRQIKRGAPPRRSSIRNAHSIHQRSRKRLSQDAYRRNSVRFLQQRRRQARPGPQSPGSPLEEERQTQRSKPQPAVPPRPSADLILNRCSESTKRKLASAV
TbMetRS inhib: Trypanosoma brucei MetRS inhibition | purified T. brucei MetRS, ATP depletion, Kinase-Glo luminescence | inhibition, % at 11.9 µM | 360,000 compounds, 0.4% hits;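 active = inhibition above a per-plate cutoff of the control wells' mean inhibition plus 3 SD, cut at about 5.5% in these data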
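Test system: purified T. brucei MetRS enzyme. Also added: ATP, methionine and E. coli bulk tRNA substrates. Compound: 11.9 µM single point. Schedule: 15 min enzyme-compound preincubation, 2 h reaction, 10 min detection, 25 °C. Signal: luciferase luminescence of residual ATP, Kinase-Glo. Evaluation: percent inhibition versus plate control medians. Controls: DMSO wells, low control.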
p97 ATPase inh: human p97 ATPase inhibition | P55072 | recombinant p97 ATPase, Kinase-Glo ATP luminescence, 3 h | inhibition, % at 8 µM | 220,000 compounds, 0.42% hits | AID 1481; in the data active = inhibition above about 15%
14-3-3 Bad inh: disrupts binding of bovine 14-3-3 zeta to phospho-Bad peptide. 220,000 compounds, 0.71% hits. TR-FRET 14-3-3zeta/Dy647-pBad peptide displacement, 1 h. inhibition, % at 21.7 µM;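 active = inhibition above about 70%, limit read from the data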
Target sequence (P63103 whole entry, looked up): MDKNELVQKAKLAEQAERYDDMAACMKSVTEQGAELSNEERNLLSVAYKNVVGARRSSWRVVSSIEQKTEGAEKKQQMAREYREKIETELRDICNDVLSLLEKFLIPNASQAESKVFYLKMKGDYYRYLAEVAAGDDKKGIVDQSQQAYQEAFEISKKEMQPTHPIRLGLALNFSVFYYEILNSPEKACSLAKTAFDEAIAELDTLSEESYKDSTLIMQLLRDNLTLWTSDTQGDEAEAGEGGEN
UBC9 SUMO inh: inhibitors of human SUMOylation (UBC9) | 290,000 compounds, 0.36% hits | inhibition, % at 35 µM | HTRF SUMOylation assay, SAE1/SAE2 + UBC9, in vitro | AID 2006 | P63279; in the data active = inhibition above about 50%, passing the limit was not always enough; inconclusive = no clear call, values can overlap the other calls
eIF4E 4G PPI: inhibitors of eIF4E and eIF4G interaction in translation initiation. P63073+Q04637. 220,000 compounds, 0.37% hits. TR-FRET eIF4E-eIF4GI(517-606) binding, 2 h. inhibition, % at 21.7 µM. AID 782
Numbers stand for hits; [ ] = remark or other dose.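 Rule for the calls, unless noted: active = inhibition above about 30% (limit read from the data); inactive = the rest.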

`O=C(Nc1ccc(O)cc1)C1CC=CCC1` (centres undefined) gave p47phox inh 56, TbMetRS inhib inactive, p97 ATPase inh inactive and UBC9 SUMO inh inactive.
Cc1ccc(C(=O)NC(=C(Cl)Cl)S(=O)(=O)c2ccc(C)cc2)cc1 was read as p47phox inh inactive, TbMetRS inhib inactive, p97 ATPase inh inactive, 14-3-3 Bad inh inactive, UBC9 SUMO inh inactive and eIF4E 4G PPI inactive.
Screening NC(=O)CC(NC(=O)Cc1ccc(Br)cc1)c1ccc(NCCc2ccccc2F)c([N+](=O)[O-])c1 (centres undefined) returned p47phox inh inactive, TbMetRS inhib inactive, 14-3-3 Bad inh inactive, UBC9 SUMO inh 63 and eIF4E 4G PPI inactive.
Screening COCCCN1CN(S(=O)(=O)c2ccc(C)cc2C)c2nc3ccccc3nc21 returned TbMetRS inhib inactive and UBC9 SUMO inh inactive.
For CC(=O)c1ccc(NC(=O)Nc2ccncc2)cc1 the results were p47phox inh inactive, TbMetRS inhib inactive, p97 ATPase inh inactive, 14-3-3 Bad inh inactive, UBC9 SUMO inh inactive and eIF4E 4G PPI inactive.
`O=C(c1ccccc1)c1c2c(cc3sc4ccccc4[n+]13)-c1cccc3cccc-2c13` gave p47phox inh inactive, TbMetRS inhib inactive, p97 ATPase inh inactive, 14-3-3 Bad inh inactive, UBC9 SUMO inh inactive and eIF4E 4G PPI inactive.
Screening O=C1c2cccc3cccc(c23)C(=O)N1CCN1CCN(C(=S)Nc2ccc(Cl)cc2)CC1 returned p47phox inh 32.0, TbMetRS inhib inactive, p97 ATPase inh inactive, 14-3-3 Bad inh inactive, UBC9 SUMO inh inactive and eIF4E 4G PPI inactive.
For COc1ccc(OC)c(C(c2nnnn2C2CCCC2)N2CCN(c3ccccc3)CC2)c1 (centres undefined) the results were p47phox inh inactive, TbMetRS inhib inactive, p97 ATPase inh inactive, 14-3-3 Bad inh inactive, UBC9 SUMO inh inactive and eIF4E 4G PPI inactive.
`COc1cc(CNc2ccccc2SC)ccc1O` gave p47phox inh inactive, TbMetRS inhib inactive, p97 ATPase inh inactive, 14-3-3 Bad inh 77, UBC9 SUMO inh inactive and eIF4E 4G PPI inactive.
Screening Cc1ccc(-n2nc3ccc(N)cc3n2)c(C)c1 returned TbMetRS inhib inactive and UBC9 SUMO inh 50.
Cc1cc(C)c(NC(=O)CNC(=O)c2ccccc2OCc2c(C)noc2C)c(C)c1 was read as TbMetRS inhib inactive.
`CCOc1ccc(-c2nc(-c3cccnc3)no2)cc1` gave p47phox inh inactive, TbMetRS inhib inactive, p97 ATPase inh inactive, 14-3-3 Bad inh inactive, UBC9 SUMO inh inactive and eIF4E 4G PPI inactive.
Screening CCN=C1NN=C(c2cc(C)n(CCc3ccccc3)c2C)CS1 returned p47phox inh inactive, TbMetRS inhib inactive, p97 ATPase inh inactive, 14-3-3 Bad inh 92, UBC9 SUMO inh inactive and eIF4E 4G PPI inactive.
Cc1cccc(CC2CC(=O)N(c3nc4ccccc4s3)C2=O)c1 (centres undefined) was read as p47phox inh inactive, TbMetRS inhib inactive, p97 ATPase inh inactive, 14-3-3 Bad inh inactive, UBC9 SUMO inh inactive and eIF4E 4G PPI inactive.
Screening C/C(=N\NC(=S)NC1CCCCC1)c1cccc(C(F)(F)F)c1 returned p47phox inh inactive, TbMetRS inhib inactive, p97 ATPase inh inactive, 14-3-3 Bad inh inactive, UBC9 SUMO inh inactive and eIF4E 4G PPI inactive.
`Cc1ccccc1N1C(=O)c2sc3nc4c(c(=O)n3c2C1=O)CCC4` gave p47phox inh 69, TbMetRS inhib inactive, p97 ATPase inh inactive, 14-3-3 Bad inh inactive, UBC9 SUMO inh inactive and eIF4E 4G PPI inactive.
`CC(C)Cn1c(N)c(C(=O)NCC2CCCO2)c2nc3ccccc3nc21` (centres undefined) gave p47phox inh inactive, TbMetRS inhib inactive, p97 ATPase inh inactive, 14-3-3 Bad inh inactive, UBC9 SUMO inh inactive and eIF4E 4G PPI inactive.
Screening COc1ccc(Cl)cc1NC(=O)COC(C)=O returned p47phox inh inactive, TbMetRS inhib inactive, p97 ATPase inh inactive, 14-3-3 Bad inh inactive, UBC9 SUMO inh inactive and eIF4E 4G PPI inactive.
COc1cc(C2C=C(c3cccs3)Nc3ncnn32)cc(OC)c1OC (centres undefined) was read as p47phox inh inactive, TbMetRS inhib inactive, p97 ATPase inh inactive, 14-3-3 Bad inh inactive, UBC9 SUMO inh 53 and eIF4E 4G PPI inactive.
Screening O=C1CCCC2=C1C(c1ccc(Br)cc1)c1c([nH]c(=S)[nH]c1=O)N2 (centres undefined) returned p47phox inh inactive, TbMetRS inhib inactive, p97 ATPase inh inactive, 14-3-3 Bad inh inactive, UBC9 SUMO inh inactive and eIF4E 4G PPI 59.
`CCN(CC)C(=O)C1=C(C)N(Cc2ccccc2)C(=O)C(CC(=O)NC2CC2)C1` (centres undefined) gave TbMetRS inhib inactive.
For COc1ccc(NS(=O)(=O)c2ccc3c(c2)CCO3)cc1 the results were p47phox inh inactive, TbMetRS inhib inactive, p97 ATPase inh inactive, 14-3-3 Bad inh 74, UBC9 SUMO inh inactive and eIF4E 4G PPI inactive.
O=C(CSc1ccsc1[N+](=O)[O-])Nc1cc(F)ccc1F was read as p47phox inh inactive, TbMetRS inhib inactive, p97 ATPase inh inactive, 14-3-3 Bad inh 83, UBC9 SUMO inh inactive and eIF4E 4G PPI 50.
`CC12CCC(=O)C=C1CCC1C2C(O)CC2(C)C1CCC2(O)C(=O)COC(=O)COCC(=O)O` (centres undefined) gave TbMetRS inhib inactive.
For COc1ccc(NC(=O)CCn2nc(C)cc2C)cc1 the results were p47phox inh 56, TbMetRS inhib inactive, p97 ATPase inh inactive, 14-3-3 Bad inh inactive, UBC9 SUMO inh inactive and eIF4E 4G PPI inactive.
O=C(O)c1cccc(-n2cccc2/C=C2/NC(=O)N(c3ccc(Cl)cc3)C2=O)c1 was read as p47phox inh inactive, TbMetRS inhib inactive, p97 ATPase inh 18, 14-3-3 Bad inh 94, UBC9 SUMO inh 90 and eIF4E 4G PPI 71.
`CC(=O)c1ccc(NC(=O)Nc2cccnc2)cc1` gave TbMetRS inhib inactive and UBC9 SUMO inh 58.2.
For COc1cccc(C2=Nc3cccc4cccc(c34)N2)c1 the results were p47phox inh inactive, TbMetRS inhib inactive, p97 ATPase inh inactive, 14-3-3 Bad inh inactive, UBC9 SUMO inh inactive and eIF4E 4G PPI inactive.
COc1ccc(Nc2cc(C(=O)NCCCN3CCN(C)CC3)c3ccccc3n2)cc1OC was read as p47phox inh 72.7, TbMetRS inhib inactive, p97 ATPase inh inactive, 14-3-3 Bad inh inactive, UBC9 SUMO inh inactive and eIF4E 4G PPI inactive.

Screening data as filed in PubChem BioAssay.
